# MT stabilizer: stabilizes microtubules in HeLa cells; HeLa tubulin immunostaining HCS, 24 h; share of cells brighter than vehicle mean+2SD; % tubulin-high responders, % at 10 µM; 0.83% of 200,000 active;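 active = plate Z-score above 3 for both tubulin-high and condensed-nucleus cell shares, with cell loss under 80%, at 10 µM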;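 note: anti alpha tubulin signal scored within the nucleus-defined area of each cell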
# Ins promoter up: MIN6 insulin promoter up-regulation; 0.3% of 190,000 active; AID 1625; MIN6 insulin promoter-GFP reporter, high-content imaging; hits give high values; z-score at 5 µM;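 active = z-score above 3 at 5 µM with at least 500 cells counted in the well; inconclusive = wells under 500 cells, flagged as cytotoxic or low count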
# b-catenin transl: modulators of beta-catenin nuclear translocation. HeLa beta-catenin nuclear translocation, immunofluorescence imaging. nuclear translocation activity, % at 5 µM. 0.3% of 190,000 active. AID 1665;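 active = nuclear translocation activity above 50% at 5 µM, with a well cell count of 50 or more; inconclusive = wells under 50 cells across six images, flagged as toxic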;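 note: per-cell ratio of nuclear to cytoplasmic median beta-catenin stain intensity; plate controls were DMSO negative control for no effect and GSK-3 inhibitor IX positive control for full effect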
#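 test system = HeLa cells, endogenous beta-catenin | dosing = single 5 µM dose plus 0.02–20 µM confirmation series | times = compound treatment 24 h, 37°C, 5% CO2 | technique = beta-catenin immunofluorescence imaging with DAPI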
# Dynein cargo inh: blocks dynein driven cargo transport along microtubules; z-score, hits read low; 0.47% of 220,000 active; 3617.4 mouse cells, GR-EGFP nuclear translocation imaging; test concentration mostly 20 µM; stimulated with dexamethasone, 1 µM; hits give low values;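 active = plate z-score of nuclear minus cytoplasmic receptor signal below a set negative limit, without overly bright fluorescence or cell loss, cut at about -3.5 in these data, passing the limit was not always enough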;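 note: z-score of nuclear minus cytoplasmic ring GR-EGFP intensity difference per well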
#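 Also added – dexamethasone, 1.0 µM final · Buffer or medium – tet-free, stripped-serum medium · Schedule – induction 48 h, compound 1 h, agonist 30 min · Detection – formaldehyde fixation, Hoechst nuclear stain, 10x automated fluorescence imaging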
# Autophagy mod: alters autophagy in cells. MEF GFP-LC3 puncta imaging; test concentration mostly 10 µM. calls only at 10 µM (by protocol). 0.98% of 190,000 active. AID 463193;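 active = percentage of spot-positive cells more than 3 SD above its plate mean, without a fluorescence outlier flag or 80% toxicity; inconclusive = no clear call, values can overlap the other calls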;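 note: spot-positive cell cutoff set from DMSO-treated cells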
# The depositor's hits bear a star; i = inactive; ? = inconclusive; / = no result given; + = active, no number. The list is not random: actives were taken first. Their share in the collection is about 2.3%.
SMILES,MT stabilizer,Ins promoter up,b-catenin transl,Dynein cargo inh,Autophagy mod
CN1CCN(c2ccc([N+](=O)[O-])cc2C(=O)N2CCOCC2)CC1,2.8,-0.17,-0.4,0.779,i
CCOC(=O)c1[nH]c2c(c1C)C(=O)CC(c1ccco1)C2 (centres undefined),7.0,-0.51,117.9*,-0.221,i
CC(C)OCCCN1C(=O)c2[nH]nc(-c3ccccc3O)c2C1c1cccc(Cl)c1 (centres undefined),16.0,0.05,-8.0,0.313,i
O=Cc1sc(Nc2ccccc2)nc1Cl,3.0,3.66*,11.0,-0.0958,i
O=C(NCCN1CCOCC1)c1ccc2c(c1)N(Cc1ccccc1F)C(=O)c1ccccc1S2,1.4,-0.32,-0.8,0.599,+
CSc1cccc(CN2CCN(Cc3ccc(F)c(F)c3)C(CCO)C2)c1 (centres undefined),6.0,-0.11,-0.9,-0.218,i
O=C(Cc1ccc(-n2cccc2)cc1)NCc1cccs1,29.3*,-0.1,165.1*,0.284,i
COc1ccc2nc(N3C(=O)/C(=C/c4ccc(Cl)cc4)NC3=S)sc2c1,2.1,0.61,0.9,-2.81,+
COc1cc(C(c2c(C)[nH][nH]c2=O)c2c(C)[nH][nH]c2=O)cc(OC)c1OC,1.7,-0.64,1.7,1.72,+
Cc1onc(-c2ccccc2)c1CNC(=O)Nc1ccccc1,/,0.12,0.1,-0.0346,/
CCC1=Nc2cc(C(=O)NCc3cccnc3)ccc2Sc2ccc(C)cc21,/,/,63.9*,0.494,/
C=CCn1c(Oc2cc(C)ccc2C)nc2c1c(=O)n(C)c(=O)n2C,3.2,-0.49,-1.0,0.736,+
CCN(CC)CCN1C(=O)C(O)=C(C(=O)c2ccc(C)o2)C1c1ccccn1 (centres undefined),3.1,/,/,-0.116,+
CCN1/C(=C/C(C)=O)Sc2ccc(OC)cc21,13.3,2.8,6.3,-0.943,i
COCCCN1CN(S(=O)(=O)c2ccc(Cl)cc2)c2nc3ccccc3nc21,3.3,-0.39,-2.2,0.0198,i
CCN(CC)c1ccc(NC(=O)c2ccccc2F)cc1,52.4*,-0.67,/,-0.136,i
COc1ccccc1C(=O)NNC(=O)c1ccc(NC(=O)C(C)C)cc1,2.6,0.11,-5.9,-0.0396,i
CCN1c2ccccc2NC2C1C(C(C)=O)C(=O)N2c1ccc(Cl)cc1 (centres undefined),3.4,/,-3.3,-1.11,+
CN(C(=O)CO/N=C/c1ccc(Cl)cc1)c1ccccc1,3.7,-0.39,-0.3,-0.602,i
O=C1Nc2ccccc2N(O)N1c1ccc(Cl)cc1,4.0,-0.03,1.3,0.817,i
O=C(C1CC1)N1CCC(c2nc(-c3ccc(S(=O)(=O)N4CCCC4)cc3)no2)CC1,1.2,/,/,0.496,i
CCOC(=O)CN1CC23C=CC(O2)C(C(=O)Nc2cc(OC)ccc2OC)C3C1=O (centres undefined),2.9,4.17*,-2.9,0.265,i
COc1ccccc1N=C1SC(C(=O)Nc2cccc(Cl)c2Cl)C(N)=C1C(N)=O (centres undefined),/,-0.8,62.4*,-0.441,/
Cc1ccc(C(=O)c2cc([N+](=O)[O-])ccc2N2CCOCC2)c(C)c1,6.5,0.26,134.7*,-0.397,i
O=C(Nc1ccc2c(c1)OCO2)c1noc2c1CCCCC2,3.1,-0.09,0.0,1.11,+
SMILES,MT stabilizer,Ins promoter up,b-catenin transl,Dynein cargo inh,Autophagy mod
COC(=O)CSC1=C(C#N)C(c2ccccc2)CC(=O)N1 (centres undefined),8.9,0.44,/,1.92,i
Nc1nc(-c2ccc(F)cc2)cc(C(F)(F)F)n1,1.8,/,-2.9,0.29,i
COc1ccccc1NC(=O)C1=C(C)Nc2nc(-c3cccs3)nn2C1c1cccc(O)c1 (centres undefined),3.7,-1.23,-3.8,2.11,+
Cc1cc(=O)oc2cc(OCC(=O)N3CC(C)OC(C)C3)ccc12 (centres undefined),1.9,-0.73,-5.0,-0.305,i
CCOC(=O)C1CCCN(C(=O)c2ccc(CNS(=O)(=O)c3ccc(C)cc3)cc2)C1 (centres undefined),2.5,-0.28,-0.2,-0.444,i
O=C1c2ccccc2C(=O)C1c1ccnc2ccccc12,4.1,/,/,0.233,i
COc1ccc(S(=O)(=O)N(C)C)cc1NC(=O)CSc1nnc(-c2cccnc2)o1,1.8,0.21,-4.9,-0.219,i
COc1ccccc1CNC(=O)C1CC(c2cccc([N+](=O)[O-])c2)=NO1 (centres undefined),48.5*,0.19,-0.5,0.212,i
CC(=O)Oc1ccc(-c2ccc(C(=O)Nc3cccc(S(=O)(=O)N4CCOCC4)c3)cc2)cc1,9.6,-1.04,0.2,-0.179,i
CC1=[N+]([O-])C(C)(C)N(O)C1(C)C,/,-0.67,-3.4,-1.28,/
COc1cccc(-n2nnnc2SCC(=O)Nc2ccc(C(C)=O)cc2)c1,5.0,0.01,2.0,-0.0569,i
CCC1=Nc2cc(C(=O)NCc3ccco3)ccc2Sc2ccccc21,23.7*,0.21,54.9*,-0.341,i
Cc1ccc(NC(=O)CN(C)C(=O)COc2c(Cl)cc(Cl)c3ccc(C)nc23)cc1,3.0,0.4,-2.5,-0.061,i
COc1ccc(-c2noc(CCC(=O)NCCCN3CCC(Cc4ccccc4)CC3)n2)cc1,4.7,-1.8,/,7.42,+
Cc1cccc(Nc2nc(-c3ccncc3)cs2)c1,4.1,0.7,-2.0,-0.0116,i
C#C[C@]1(O)CC[C@H]2[C@@H]3CCc4cc(OC)ccc4[C@H]3CC[C@@]21C,5.4,/,1.4,0.856,+
CCC(=NCCc1c(C)[nH]c2ccc(C)cc12)C1=C(O)CC(c2ccccc2)CC1=O (centres undefined),15.5*,/,135.3*,0.49,i
Cc1ccc(-n2nnnc2SCc2nc3sc(C)c(C)c3c(=O)[nH]2)cc1,2.4,1.14,2.7,-1.02,+
CCC(C)(C)C(=O)Nc1cc([N+](=O)[O-])ccc1Cl,3.2,-0.03,1.0,1.78,i
Cc1cc(C(=O)NCCN2CCN(c3cccc(Cl)c3)CC2)n(-c2ccccc2)n1,14.1,1.84,58.7*,0.103,i
CN(C)c1ccc(/C=C/C=C2/SC(=S)N(c3ccccc3)C2=O)cc1,27.6,/,/,-2.47,+
CCCn1c(SCC(=O)NC2CCCCC2)nnc1-c1ccncc1,1.1,3.06*,-4.2,0.0692,i
CCCCSc1nc(SCC(=O)NCc2ccco2)c2c3c(sc2n1)COC(C)(CC)C3 (centres undefined),3.2,-2.11,2.9,0.406,i
O=C(Nc1ccc([N+](=O)[O-])cc1)c1cc2ccccc2nc1Cl,/,0.11,0.2,-0.555,/

# Source: PubChem
